Laboratory results: ChEMBL document CHEMBL4513216, “Probing the Open Global Health Chemical Diversity Library for Multistage-Active Starting Points for Next-Generation Antimalarials” (ACS Infect Dis, 2020)

Assay: Toxicity liver stage against HepG2, at 10uM
Format: cell-based
Parameters: test concentration 10 uM, cell line HepG2-A16-CD81EGFP
Details: human, HepG2-A16-CD81EGFP cells; read-out: INHIBITION
Summary of the method: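 Uninfected HepG2-A16-CD81EGFP cells, 3 × 10^3 per well, 1536-well, plated on prespotted compound at 10 μM final, parasite-free screening media added to match infected plates; puromycin 10 μM positive, DMSO 0.5% negative; run in parallel with 48 h PbLuc assay at 37 °C, 5% CO2; viability by CellTiter-Glo luminescence, normalized to controls.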

CN(C)c1ccc(-c2nnc([C@H]3CCN(C4CCCCC4)C3)o2)cc1
cytotoxicity at 10 µM: 0.174%

CNC(=O)C(C)(C)N1CCC[C@H]1C(=O)NC(C)(C)C
cytotoxicity at 10 µM: -2.63%

COc1ccc(-c2noc([C@@H]3C[C@H](NC(=O)NC(C)C)CN3C)n2)cc1
cytotoxicity at 10 µM: -1.47%

CS(=O)(=O)c1ccc(CN2C[C@@H]3OCC(=O)N(CC(N)=O)[C@@H]3C2)cc1
cytotoxicity at 10 µM: 2.67%

CCOC(=O)[C@@H]1[C@@H](c2ccccc2)CN2CCN(C(=O)C3CC3)C[C@H]12
cytotoxicity at 10 µM: -0.973%

CSc1ccccc1NC(=O)C1CN(C(=O)c2ccc3c(c2)OCO3)C1
cytotoxicity at 10 µM: -12.3%

COCCN1C[C@@H]2CN(C(=O)CC3CC3)C[C@@H]2C1=O
cytotoxicity at 10 µM: 7.8%

C[C@@H]1C[C@H]2CN(C(=O)C3=CCCC3)C[C@H]2O1
cytotoxicity at 10 µM: 0.199%

O=C(NCCc1ccccn1)[C@@]12CCO[C@@H]1CCN(CC1CC1)C2
cytotoxicity at 10 µM: 5.79%

Cc1nc(CN2CCC23CCN(C(=O)c2ccncc2)CC3)cs1
cytotoxicity at 10 µM: 0.933%

O=C([C@H]1CCS(=O)(=O)[C@@H]2CN(Cc3ccc(F)cc3)C[C@H]12)N1CCCC1
cytotoxicity at 10 µM: 2.96%

CC(C)CNC(=O)[C@H]1CCS(=O)(=O)[C@@H]2CN(Cc3cccnc3)C[C@H]12
cytotoxicity at 10 µM: -2.36%

CCOCc1ncn2c1CN(C(=O)Nc1ccccc1CC)CC2
cytotoxicity at 10 µM: 7.45%

O=C(Nc1ccc(F)cc1F)Nc1c[nH]c(=O)[nH]c1=O
cytotoxicity at 10 µM: -3.55%

CCn1cc(CNC(=O)CC(C)C)cn1
cytotoxicity at 10 µM: 4.18%

Cc1nc(N2CCN(C(=O)c3ccccn3)CC2)c2c(n1)c(C)nn2C
cytotoxicity at 10 µM: 5.06%

N#CCC1CC(c2ccc(F)cc2)=NO1 (stereo not drawn)
cytotoxicity at 10 µM: -2.37%

CCn1cc(CN(C)S(=O)(=O)c2cc(Cl)ccc2Cl)cn1
cytotoxicity at 10 µM: 8.6%

O=C1CC(c2ccccc2)c2snc(C(=O)O)c2N1 (stereo not drawn)
cytotoxicity at 10 µM: -5.02%

CC(C)c1cc(C(=O)NCCc2nc(-c3cccnc3)n[nH]2)[nH]n1
cytotoxicity at 10 µM: 8.02%

CC(C)NC(=O)[C@@H]1CN(C)C[C@]12COc1ccc(F)cc1C2=O
cytotoxicity at 10 µM: 2.17%

COCC(=O)N1C[C@@H](O)[C@H](N2CCN(c3ccccc3)CC2)C1
cytotoxicity at 10 µM: 2.7%

CN(C)C(=O)c1cn[nH]c1C1(C)CCN(c2ncccn2)CC1
cytotoxicity at 10 µM: 5.88%

Cc1nn(C)cc1-c1cc(C(=O)NCC(C)(C)c2ccccc2F)n[nH]1
cytotoxicity at 10 µM: 6.82%

CCCn1nccc1-c1cc(C2CCN(C(C)=O)CC2)ccn1
cytotoxicity at 10 µM: -1.68%

CC(=O)NC(=O)C1(CCCc2ccncc2)CCN1 (stereo not drawn)
cytotoxicity at 10 µM: -24.5%

O=C(NC(Cc1ccsc1)c1nccs1)C1CC1 (stereo not drawn)
cytotoxicity at 10 µM: -28.3%

Cc1ccc(S(=O)(=O)NC(=O)CCc2ccccc2)cc1N(C)C
cytotoxicity at 10 µM: -0.31%

CCn1nc2c(cc1=O)CN(CC1CCCCO1)CC2 (stereo not drawn)
cytotoxicity at 10 µM: -2.94%

CCn1cnnc1CCNC(=O)c1ccc(F)c(Br)c1
cytotoxicity at 10 µM: 5.36%

Cc1cc(C)n(CC(C)NC(=O)C(C)(C)c2ccccc2F)n1 (stereo not drawn)
cytotoxicity at 10 µM: -2.58%

CCc1noc(C)c1C(=O)NCCCC(CC)(CC)C1OCCO1
cytotoxicity at 10 µM: -10.1%

NC(=O)CC1CCN(c2cncc(OCc3ccccc3)n2)CC1
cytotoxicity at 10 µM: 8.84%

CN(C)c1nc(CNC(=O)Nc2cccc([S+](C)[O-])c2)cs1 (stereo not drawn)
cytotoxicity at 10 µM: -5.27%

NC(=O)CC1CCN(S(=O)(=O)N2CCCC2c2ccco2)CC1 (stereo not drawn)
cytotoxicity at 10 µM: 3.82%

O=S(=O)(NC1CCN(CC(F)(F)F)C1)c1cc(F)cc(F)c1 (stereo not drawn)
cytotoxicity at 10 µM: -5.18%

CC(C(=O)N1CCN(CCOc2ccccc2)CC1)n1cncn1 (stereo not drawn)
cytotoxicity at 10 µM: -4.88%

Cc1n[nH]c(C)c1CNC(=O)NC1CCCCC1
cytotoxicity at 10 µM: 1.91%

Cc1cn2c(CN(C)C(=O)c3cnc(N)c(Cl)c3)c(C)nc2s1
cytotoxicity at 10 µM: -8.46%

Cc1cccc(C(=O)NCc2ccc(OCCN(C)C)cc2)c1C
cytotoxicity at 10 µM: 1.52%

Cc1nc(CCNc2ccc(-c3nc(C)c(C)c(=O)[nH]3)cn2)cs1
cytotoxicity at 10 µM: 2.07%

COc1cc(Nc2c(C#N)c(=O)n(C)c(=O)n2C)cc(OC)c1
cytotoxicity at 10 µM: -3.65%

CCOCCCNC(=O)N(C)Cc1ccc(SC)c(OC)c1
cytotoxicity at 10 µM: -5.41%

O=C(O)c1ccc(S(=O)(=O)Nc2c(F)cccc2-n2cccn2)cc1
cytotoxicity at 10 µM: -8.8%

Cc1cc(C(=O)Nc2cnn(CC(=O)NC3CCCC3)c2)c(C)s1
cytotoxicity at 10 µM: 3.07%

CCOc1cccc(COC(=O)c2ccc(F)cn2)n1
cytotoxicity at 10 µM: 0.296%

CC(c1nc(C2CC2)no1)N(C)Cc1ccc2c(c1)OCCO2 (stereo not drawn)
cytotoxicity at 10 µM: 0.611%

CC(C)n1nc2c(cc1=O)CN(CCOc1ccccc1C#N)CC2
cytotoxicity at 10 µM: 13.7%

Cc1ccsc1CN(C)C(=O)C1CCCN(C(N)=O)C1 (stereo not drawn)
cytotoxicity at 10 µM: 5.09%

CC(c1ccc(Br)cc1)N1CCCN(C(N)=O)CC1 (stereo not drawn)
cytotoxicity at 10 µM: 2.1%

O=C1COc2cccc(OCc3ccccn3)c2N1
cytotoxicity at 10 µM: 2.2%

CC(=O)c1ccc(-n2c(C)cn(CCC(=O)NC(N)=O)c2=O)cc1
cytotoxicity at 10 µM: 14.3%

O=S(=O)(NCCc1c[nH]c2cc(F)ccc12)C1CCOC1 (stereo not drawn)
cytotoxicity at 10 µM: 8.57%

O=C(CN1CCCNC1=O)Nc1ccccc1C(=O)C1CCCC1
cytotoxicity at 10 µM: 9.83%

O=C(NCCNC(=O)N1CCC(c2ccccc2)C1)C1CC1 (stereo not drawn)
cytotoxicity at 10 µM: -3.08%

CCN(CC)C(CNS(=O)(=O)c1ccc(C(=O)NC)cc1)c1ccco1 (stereo not drawn)
cytotoxicity at 10 µM: 4.62%

O=C(C1CC=CC1)N1Cc2nccn2CC(CN2CCCC2)C1 (stereo not drawn)
cytotoxicity at 10 µM: -86.5%

Cc1cccc(C(=O)N2CCc3c(COCC4CC4)cncc3C2)n1
cytotoxicity at 10 µM: -80.1%

CCO[C@@H]1CCN(C(=O)N(C)C)[C@@H]1Cc1cnn(C)c1
cytotoxicity at 10 µM: -73.4%

CNc1ccnc(N2CCC(c3nnc(CN4CCCC4)n3C)CC2)n1
cytotoxicity at 10 µM: 0.715%

c1ccc(Cc2noc(CCNC3CCOC4(CCOCC4)C3)n2)cc1 (stereo not drawn)
cytotoxicity at 10 µM: -0.872%

O=C(c1ccnc(N2CCOC(C(F)(F)F)C2)c1)N1CCOCC1 (stereo not drawn)
cytotoxicity at 10 µM: 2.52%

CN(C)C(=O)c1nc(CN2C(=O)OC[C@@H]2c2ccccc2)no1
cytotoxicity at 10 µM: -1.95%

COc1ccc(F)cc1C(C(=O)O)N1CCCN(C2CCCC2)CC1 (stereo not drawn)
cytotoxicity at 10 µM: -8.63%

O=C(c1cn(CC(=O)N2CCc3[nH]cnc3C2)c2ccccc12)C1CC1
cytotoxicity at 10 µM: 10.2%

CN[C@@H](CO)C(=O)NCc1cc2n(n1)CCCN(C1CCCCC1)C2
cytotoxicity at 10 µM: -3.14%

CC(Cn1ccnc1)NCc1n[nH]c2c1CCC2 (stereo not drawn)
cytotoxicity at 10 µM: 6.07%

CSCCCN1C[C@H](NC(=O)c2cnn(C)c2)[C@@H](C2CC2)C1
cytotoxicity at 10 µM: 4.43%

CCN(CC)C1CCN(C(=O)c2cc(CC(C)C)nn2CC)C1 (stereo not drawn)
cytotoxicity at 10 µM: -7.74%

O=C(O)C1c2nc[nH]c2CCN1Cc1ccccc1-c1ccccc1 (stereo not drawn)
cytotoxicity at 10 µM: -10.5%

COc1ccccc1OC1CCN(C(=O)c2cnc(C)s2)CC1
cytotoxicity at 10 µM: -19.2%

Cc1ccccc1SC1CCN(C(=O)C2CNC(=O)N2)CC1 (stereo not drawn)
cytotoxicity at 10 µM: -2.22%

Cc1nc(C2CCN(C(=O)c3cccnc3)CC2)c2sccn12
cytotoxicity at 10 µM: -5.35%

CCCc1noc(CNc2ccc(C(=O)N3CCCC3)cc2C)n1
cytotoxicity at 10 µM: -2.83%

Cc1ccc(F)c(NS(=O)(=O)c2cc(C(=O)O)oc2C)c1
cytotoxicity at 10 µM: -3.52%

CC(C)CCC(C)NC(=O)CN1C=Nc2ccccc2S1(=O)=O (stereo not drawn)
cytotoxicity at 10 µM: -1.64%

CC(Cn1cccn1)NCc1nc(-c2ccco2)no1 (stereo not drawn)
cytotoxicity at 10 µM: -2.66%

NS(=O)(=O)c1ccc(C(=O)N2CCCC2c2ccccc2)o1 (stereo not drawn)
cytotoxicity at 10 µM: -6.48%

CCn1ccnc1CN1CCN(CC(O)CN2CCOCC2)CC1 (stereo not drawn)
cytotoxicity at 10 µM: -7.83%

COc1ccccc1NC(=O)NCC(O)c1ccc(F)cc1F (stereo not drawn)
cytotoxicity at 10 µM: 4.1%

O=C1NCC(C(=O)Nc2ncc(Cc3cccc(F)c3)s2)N1 (stereo not drawn)
cytotoxicity at 10 µM: -2.45%

CCN(Cc1c(F)cccc1F)Cn1nc(C)c2c(C)onc2c1=O
cytotoxicity at 10 µM: -1.52%

Cc1nccn1CCCC(=O)N1CCC(N(C)c2cccnn2)CC1
cytotoxicity at 10 µM: -13.4%

Cc1nn(C)c(C)c1C1CCCN1C(=O)c1nccnc1N (stereo not drawn)
cytotoxicity at 10 µM: -3.08%

CCN1CCOC(CNCc2ccccc2OCC(=O)N(C)C)C1 (stereo not drawn)
cytotoxicity at 10 µM: -15.4%

CCC1c2ccsc2CCN1C(=O)NCCNc1ncccn1 (stereo not drawn)
cytotoxicity at 10 µM: -13.6%

CN(CC1COc2ccccc2O1)C(=O)NCCCn1ccnc1 (stereo not drawn)
cytotoxicity at 10 µM: -5.54%

Cc1cc(NC(=O)CCN(CC2CCOC2)C2CC2)no1 (stereo not drawn)
cytotoxicity at 10 µM: -0.794%

c1cnnc(N2CCCC2CNc2nc3ccccc3o2)c1 (stereo not drawn)
cytotoxicity at 10 µM: -2.96%

CS(=O)(=O)Cc1ccc(CNC(=O)c2cccnc2O)cc1
cytotoxicity at 10 µM: 0.481%

CN(Cc1nnc2n1CCC2)C(=O)Cc1ccc2c(c1)OCCO2
cytotoxicity at 10 µM: -7.86%

CCn1cnnc1C1CCN(C(=O)C(OC)c2ccccc2)CC1 (stereo not drawn)
cytotoxicity at 10 µM: 5.25%

CSCC[C@H](N)c1nnc(SCc2cc(C)ccc2C)o1
cytotoxicity at 10 µM: 0.0308%

O=C(c1ncccn1)N1CCC2(CC1)COC(COc1ccccn1)C2 (stereo not drawn)
cytotoxicity at 10 µM: -1.96%

CN(C)C(=O)COCC1CN(Cc2ccoc2)Cc2ncn(C)c21 (stereo not drawn)
cytotoxicity at 10 µM: 5.99%

O=S1(=O)NC[C@H]2CCN(Cc3ccccc3)CC[C@H]21
cytotoxicity at 10 µM: -10.5%

O=C(NCc1ccco1)[C@@H]1CC[C@@H]2[C@@H](CCN2CC2CC2)O1
cytotoxicity at 10 µM: -4.48%

COc1ccc(CN2CCC3(CC2)NC(=O)CC3c2cnn(C)c2)cc1 (stereo not drawn)
cytotoxicity at 10 µM: 0.424%

CC(=O)N1C[C@H]2CCCC(N3CCN(c4ncccn4)CC3)[C@H]2C1 (stereo partly drawn)
cytotoxicity at 10 µM: 9.46%

CC(=O)N1[C@H](CN(C)C)C[C@@H]2CN(C(=O)c3occc3C)CC[C@@H]21
cytotoxicity at 10 µM: 0.847%

COc1cc(CNC(C)Cn2cccn2)cc2c1OCO2 (stereo not drawn)
cytotoxicity at 10 µM: 1.58%

CCN1CCC2(C=C(C(=O)NC3CC3)c3ccccc32)CC1
cytotoxicity at 10 µM: 6.2%

CN(C)CCOCc1cncc2c1CCN(C1CCOCC1)C2
cytotoxicity at 10 µM: 4.62%

O=C1CO[C@@H]2CN(Cc3cccnc3)C[C@H]2N1Cc1ccncc1
cytotoxicity at 10 µM: -77.6%

Cc1cccc(CN2CCC3(CCCN(C(=O)c4ccsc4)C3)C2=O)n1 (stereo not drawn)
cytotoxicity at 10 µM: -1.14%

CCCn1cc(Cl)c(C(=O)N2C[C@H]3CC(OC)C[C@H]3C2)n1 (stereo partly drawn)
cytotoxicity at 10 µM: 0.19%

CC(C)=CCN1C(=O)[C@@H]2CC[C@H]1CN(c1ncccc1F)C2
cytotoxicity at 10 µM: 9.72%

COc1cc(O)cc2c1C(=O)CC(c1ccc(O)cc1)O2 (stereo not drawn)
cytotoxicity at 10 µM: -3.07%
